# Calb FLC: C. albicans growth modulation with fluconazole; C. albicans CaCi-2 (fluconazole-resistant clinical isolate) + fluconazole, Alamar Blue growth, 48 h; 0.57% of 300,000 active; growth inhibition, % (concentration not given with the values);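 active = growth inhibition above about 58% in most replicates, limit read from the data, passing the limit was not always enough; inconclusive = exactly half the replicates above a set limit; inactive = most replicates below a set limit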;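 also: all wells also contain fluconazole at 8 µg/ml as a sub-toxic cotreatment; 0% = median of DMSO wells and 100% = median of geldanamycin control wells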
# MC4R ag barr: agonists of human melanocortin 4 receptor (MC4R) beta-arrestin; U2OS MC4R beta-arrestin complementation, luminescence; percent of melanotan II response, DMSO zero; activation, % at 8.9 µM; 0.98% of 360,000 active;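 active = activation above a per-plate cutoff, the mean activation of sample wells on that plate plus 3 SD, cut at about 8% in these data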
# Target sequence (P32245 whole entry, looked up): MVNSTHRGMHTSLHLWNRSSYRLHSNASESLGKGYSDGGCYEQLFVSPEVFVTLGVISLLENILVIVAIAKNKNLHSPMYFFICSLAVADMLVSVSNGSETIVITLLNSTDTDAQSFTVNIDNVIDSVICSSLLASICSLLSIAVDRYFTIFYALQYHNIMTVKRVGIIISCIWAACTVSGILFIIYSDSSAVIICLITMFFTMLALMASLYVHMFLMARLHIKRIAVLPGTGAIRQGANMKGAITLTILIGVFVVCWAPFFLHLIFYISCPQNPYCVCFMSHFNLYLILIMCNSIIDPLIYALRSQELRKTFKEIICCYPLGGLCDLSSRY
# H9c2 TAG inh: reduces triacylglycerol accumulation in H9c2 cells; Nile Red lipid (TAG) fluorescence; cells loaded with 200 µM oleic acid; inhibition, % at 12.5 µM; 0.66% of 230,000 active; AID 651582;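 active = pattern-corrected inhibition of lipid staining of at least 50% with the nuclear-stain viability signal not falling by more than 50%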;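 also: 0% = DMSO wells and 100% = triacsin C control wells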
# GalR3 antag: human GalR3 antagonism; HEK293 GalR3-CNG cAMP membrane potential fluorescence; galR3 body fused to GalR1 C-terminus; inhibition, % at 3 µM; 0.44% of 360,000 active;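 active = inhibition above the screen-wide average plus 3 SD, cut at about 13% in these data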;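 also: forskolin and galanin both at EC90 stimulate the cells; cAMP rise reported by CNG channel membrane potential dye signal; 0% = forskolin plus galanin with DMSO and 100% = forskolin alone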
# Target sequence (O60755 1-299 limits assumed): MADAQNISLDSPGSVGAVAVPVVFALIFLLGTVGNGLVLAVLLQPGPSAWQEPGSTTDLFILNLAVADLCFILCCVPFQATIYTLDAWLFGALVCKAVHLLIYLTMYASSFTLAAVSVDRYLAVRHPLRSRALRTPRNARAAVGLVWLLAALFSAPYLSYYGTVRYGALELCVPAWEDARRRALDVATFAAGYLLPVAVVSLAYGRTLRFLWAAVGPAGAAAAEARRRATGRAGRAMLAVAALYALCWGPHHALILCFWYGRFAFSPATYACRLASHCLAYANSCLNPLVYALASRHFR
# Efflux pump mplx: antifungal efflux pump inhibition, Nile Red retention; AID 485275; 0.44% of 330,000 active; S. cerevisiae Candida pump triplex; inhibition, % at 10 µM;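 active = plate passing quality check with inhibition over a set limit, or well fluorescence over plate mean plus 4 SD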;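 also: Nile Red retained in pooled yeast measured as flow cytometry median fluorescence; 0% = buffer negative control and 100% = Enniatin B positive control; higher means more Nile Red kept so more efflux inhibition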
# MC4R antagonist: human MC4R antagonism in cAMP assay. P32245. MC4R-expressing cells, MTII-stimulated cAMP, LANCE TR-FRET. inhibition, % at 6.5 µM. 0.48% of 360,000 active. AID 540295;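 active = inhibition above its plate's cutoff, the mean of tested wells on that plate plus 3 SD, cut at about 29% in these data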;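 also: 0% = Melanotan II alone and 100% = Melanotan II plus saturating MCL0020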
#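 Material: U2OS-MC4R stable cell line | Reagent: Melanotan II challenge after compound preincubation | Doses: One concentration, 6.5 µM nominal | Incubation: 30-min compound preincubation, 1-h Melanotan II challenge, 1-h detection, room temperature | Signal: TR-FRET cAMP assay | Replicates: One well per compound, no replicates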
# Yeast cmpd fluor: compound fluorescence in yeast efflux pump counter-screen. S. cerevisiae AD/pABC3, flow cytometry. fluorescence ratio to DMSO, % at 10 µM. shares compounds with Efflux pump mplx. 4% of 1,700 active. AID 588517;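 active = fluorescence ratio to DMSO above its plate's cutoff, the plate mean ratio plus 5 SD, cut at about 210% in these data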;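 also: unstained yeast with no Nile Red so the signal is compound autofluorescence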
# Mdr1 pump inh: inhibitors of Candida albicans Mdr1 efflux pump; 1% of 1,700 active; shares compounds with Efflux pump mplx; inhibition, % at 10 µM; S. cerevisiae AD/CaMDR1, Nile Red efflux, flow cytometry; AID 588518; in the data active = inhibition above about 26%;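 also: 0% = DMSO vehicle and 100% = reference inhibitor; higher means more Nile Red retained so more efflux inhibition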
# CaCdr2 efflux inh: Candida Cdr2 efflux pump inhibition. S. cerevisiae AD/CaCDR2, Nile Red retention, flow cytometry. Nile Red retention ratio vs DMSO, % at 10 µM. AID 588520. shares compounds with Efflux pump mplx. 4% of 1,700 active; in the data active = Nile Red retention ratio vs DMSO above about 190%;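 also: higher ratio means more blocking of Cdr2 efflux of the dye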
# Cdr1 pump inh: inhibitors of Candida albicans Cdr1 efflux pump | S. cerevisiae AD/CaCDR1, Nile Red efflux, flow cytometry | AID 588522 | 1% of 1,700 active | inhibition, % at 10 µM | shares compounds with Efflux pump mplx;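 active = inhibition above the screen-wide mean plus twice its standard deviation, cut at about 32% in these data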
# * marks the source's active call; other numbers are inactive results; ? = inconclusive; nt = no result shown; + = active, no number. This is a sample that favours compounds with a hit; in the whole collection about 2.9% have one here.
SMILES,Calb FLC,MC4R ag barr,H9c2 TAG inh,GalR3 antag,Efflux pump mplx,MC4R antagonist,Yeast cmpd fluor,Mdr1 pump inh,CaCdr2 efflux inh,Cdr1 pump inh
O=C(NC(c1ccc(-c2ccccc2)cc1)c1cnccn1)C1CCN(Cc2cccs2)CC1 (configuration not stated),nt,0,-14,-7,nt,-2,nt,nt,nt,nt
CCc1ccc(C=C2SC(=S)N(CCCC(=O)Nc3ccc(C(=O)O)cc3)C2=O)cc1,nt,1,21,-6,nt,19,nt,nt,nt,nt
Cc1cc(C)c(OCC(=O)Nc2ccccc2N2CCOCC2)c(C)c1,2,1,nt,-4,11*,-1,87,0,110,0
Cc1onc(-c2c(F)cccc2Cl)c1C(=O)NC(=S)NC1CCS(=O)(=O)C1 (configuration not stated),2,0,nt,-11,6.5*,3,92,0,112,0
Cc1cn([C@H]2C[C@H](O)[C@@H](/C=C/C(=O)NCCc3ccc4c(c3)OCO4)O2)c(=O)[nH]c1=O,nt,nt,nt,-6,nt,nt,nt,nt,nt,nt
COc1ccccc1C(=O)N(NC(=O)Oc1ccccc1)C(C)(C)C,-10,-1,nt,-1,5.8*,1,99,0,112,0
C/C(=N\Nc1ncnc2sc(C)c(C)c12)c1ccccn1,-13,0,nt,-6,30*,-1,80,0,135,5
Cc1ccc2nc(/C(C#N)=C\c3ccc([N+](=O)[O-])o3)[nH]c2c1,71,766*,nt,-6,18*,-47,+,8,+,0
CCC1CCCCN1CCCNC(=O)CN1C(=O)COc2ccc(S(=O)(=O)N3CCOCC3)cc21 (configuration not stated),12,-2,nt,0,43*,4,103,0,94,0
CC(C)(C)NC(=O)C(c1ccc(-c2ccccc2)cc1)N(C[C@H]1CC[C@@H]([C@@H]2CC[C@H](CO)O2)O1)C(=O)c1cccc(Cl)c1 (some centres not stated),nt,1,34,-6,0,9,nt,nt,nt,nt
CN(C)CCN(Cc1ccccc1)S(=O)(=O)c1ccc(-c2ccc(=O)[nH]n2)s1,-34,1,nt,11,0,13,nt,nt,nt,nt
COCCNc1nnc(SC(C)C(=O)Nc2c(C)n(C)n(-c3ccccc3)c2=O)s1 (configuration not stated),-3,-3,-7,6,0,-3,nt,nt,nt,nt
COc1ccc(S(=O)(=O)N[C@H]2CC[C@H](CCNC(=O)c3ccccc3F)O[C@@H]2CO)cc1,nt,nt,nt,-3,nt,nt,nt,nt,nt,nt
CC1=C(C)/C(=N\OS(=O)(=O)c2ccc(C)cc2)C=CC1=O,nt,1,75,5,1,16,nt,nt,nt,nt
O=C(Cn1c2ccccc2c(=O)c2ccccc21)Nc1ccccc1F,21,-1,nt,1,17*,8,98,0,103,0
O=C1CCCC(=O)C1=C1SCCCS1,-15,-1,nt,-8,6.5*,2,91,0,96,0
CCOc1ccccc1-c1nc(C(N)=O)c2[nH]c(=O)n(-c3ccccc3)c2n1,-3,2,nt,2,0,-5,106,0,96,0
Cc1ccc(NC(=O)C[n+]2cc(-c3ccccc3)n3c2CCC3)c(C)c1,-11,-1,-9,-1,0,10,89,0,87,0
CCCCC1C2=C(CCCC2=O)OC2=C1C(=O)CCC2,1,0,nt,-4,7.6*,12,94,0,91,0
CC(=O)Nc1ccc(S(=O)(=O)N2CCN(c3nc4ccccc4n3CC(C)C)CC2)cc1,-3,-1,-4,-9,1.0*,18,100,0,114,0
CCN(CC)S(=O)(=O)c1cccc(C(=O)OCC(=O)NCCN2C(=O)CSC2=O)c1,nt,-1,4,-6,0,9,92,0,85,0
CCSc1ncnc2c1oc1ccccc12,?,0,nt,3,0,-2,nt,nt,nt,nt
Cc1ccc(CN(Cc2cccnc2)C(=O)CN2C(=O)COc3ccccc32)o1,24,-3,nt,nt,5.9*,1,111,0,98,0
CSc1nc(N)nc(SCC(=O)OC(C)C)c1C#N,-6,-2,-17,5,0,-8,nt,nt,nt,nt
Cc1cc(Oc2cccc3c2S(=O)(=O)N([C@H](C)c2ccccc2)C[C@@H](COCc2ccccc2)O3)cc(C)c1C,nt,nt,nt,-4,nt,nt,nt,nt,nt,nt
SMILES,Calb FLC,MC4R ag barr,H9c2 TAG inh,GalR3 antag,Efflux pump mplx,MC4R antagonist,Yeast cmpd fluor,Mdr1 pump inh,CaCdr2 efflux inh,Cdr1 pump inh
O=C(NC(c1ccc(F)cc1)c1ccc2ccccc2n1)C1CCN(Cc2ccc3ccccc3n2)CC1 (configuration not stated),nt,-1,-8,-2,nt,-2,nt,nt,nt,nt
COc1ccc2[nH]cc(CCNC(=O)/C=C/[C@H]3O[C@@H](n4cnc5c(NC(=O)c6ccccc6)ncnc54)[C@H](O)[C@@H]3O)c2c1,nt,nt,nt,-6,nt,nt,nt,nt,nt,nt
O=c1c2c3c(sc2n(CCN2CCOCC2)c(=O)n1C1CCCCC1)CCCCC3,nt,nt,nt,-3,nt,nt,nt,nt,nt,nt
CCOC(=O)C(C(=O)OCC)c1cc(Br)c2noc3c2c1C(=O)c1ccccc1-3,16,-3,nt,3,0.8*,-3,826*,1,193*,0
O=C(/C=C/c1ccccc1Cl)c1ccccc(=O)c1O,7,0,nt,-11,0,5,nt,nt,nt,nt
CCOc1ccccc1OCC(=O)Nc1nnc(COC)s1,-20,0,1,4,0,-3,104,0,96,0
C=CC[C@H](CC(=O)N(CCO)Cc1ccccc1)C(=O)N[C@H](COC(=O)[C@@H](CC=C)CC(=O)OC(C)(C)C)Cc1ccccc1,nt,3,21,-5,0,16,nt,nt,nt,nt
Nc1ncnc2c1ncn2[C@@H]1O[C@H](C(=O)NS(=O)(=O)c2cccc(F)c2)[C@@H](O)[C@H]1O,nt,nt,nt,-3,nt,nt,nt,nt,nt,nt
CCN1/C(=C2/SC(=S)N(NC(C)=O)C2=O)Sc2ccccc21,18,0,nt,-6,0.8*,-7,100,0,96,0
Cc1ccccc1CSc1nc2c(c(=O)[nH]1)CCC2,-21,5,nt,nt,5.9*,-5,109,0,104,0
